Bioassay records: PubChem, several laboratories
HCT116 bCat-KO = beta-catenin-lacking colon tumor cell growth suppression; HCT116 beta-catenin knockout viability, CellTiter-Glo, 60 h; active compounds read low; viability, % at 10 µM; 1.5% of 140,000 active;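 active = viability at or under a set limit, the compound median less 4 SD, cut at about 6% in these data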
Autophagy HCS = autophagy modulation, high-content screen; MEF GFP-LC3 puncta imaging; test concentration mostly 10 µM; calls only at 10 µM (by protocol); 0.98% of 190,000 active; AID 463193;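 active = percentage of spot-positive cells more than 3 SD above its plate mean, without a fluorescence outlier flag or 80% toxicity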
Lmaj promast = inhibitors of Leishmania major promastigote growth | Leishmania major promastigotes, resazurin fluorescence viability | inhibition, % at 10 µM | 9% of 200,000 active; in the data active = inhibition above about 50%;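 note: promastigotes grown with compound for 44 hours at 28 °C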
HCT116 PTEN-null = PTEN-deleted cell growth suppression; 1.2% of 140,000 active; viability, % at 10 µM; HCT116 PTEN-null viability, CellTiter-Glo, 60 h; active compounds read low; AID 827;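 active = viability at or below a set limit, 4 SD under the median of all tested compounds, cut at about 3.7% in these data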;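 note: PTEN knockout HCT116 line with beta catenin targeted HCT116 as companion control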
Dynein cargo inh = dynein cargo transport inhibition. 3617.4 mouse cells, GR-EGFP nuclear translocation imaging; test concentration mostly 20 µM; stimulated with dexamethasone, 1 µM; active compounds read low. z-score, hits read low. 0.47% of 220,000 active;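 active = plate z-score of nuclear minus cytoplasmic receptor signal below a set negative limit, without overly bright fluorescence or cell loss, cut at about -3.5 in these data, passing the limit was not always enough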;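 note: z-score of nuclear minus cytoplasmic ring GR-EGFP intensity difference per well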
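Also added – dexamethasone, 1.0 µM final · Buffer or medium – tet-free, stripped-serum medium · Schedule – induction 48 h, compound 1 h, agonist 30 min · Detection – formaldehyde fixation, Hoechst nuclear stain, 10x automated fluorescence imaging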
Numbers stand for hits; 0 = inactive; - = no result shown; + = active, no number. Most compounds without a hit are left out; they make up all but 9.2% or so of the library.

SMILES	HCT116 bCat-KO	Autophagy HCS	Lmaj promast	HCT116 PTEN-null	Dynein cargo inh
Cc1ccccc1-n1c(SCc2ccccn2)nc2n[nH]c(C)c2c1=N	0	0	0	0	0
COc1ccccc1NC(=O)Nc1ccc(CC#N)cc1	-	-	-	-	0
CCc1ccc(C(=O)COc2ccc(NC(C)=O)cc2)cc1	0	0	0	0	0
COc1ccc(Nc2nc(-c3c[nH]c4ccccc34)cs2)cc1	0	0	85.2	0	0
O=C(Cn1nc(-c2ccccc2)c2ccccc2c1=O)NN1CCOCC1	-	-	-	-	0
CSc1ncccc1C(=O)OCC(=O)C(C)(C)C	-	0	0	-	0
CCC(=O)N1CCc2cc(S(=O)(=O)NCCN3CCC(C)CC3)ccc21	0	0	54.5	0	0
CCOC(=O)c1ccc(NC(=S)N(CCN2CCCCCC2)Cc2ccco2)cc1	-	0	95	-	0
Cc1cccc(NC(=O)CCN2C(=O)C3C4C=CC(C4)C3C2=O)n1 (stereo not drawn)	0	0	0	0	0
O=C(CN1CCN(c2ccccn2)CC1)Nc1ccc(Oc2ccccc2)cc1	0	0	90	0	0
CCN(CC)CC(C)(C)NS(=O)(=O)c1ccc(Cl)cc1	0	0	71	0	0
COc1ccc(/C=C/C(=O)N2CCCc3ccccc32)cc1	0	0	60	0	0
COc1ccccc1N1CCN(CC(=O)NCC2CCCO2)CC1 (stereo not drawn)	0	0	0	0	0
FC(F)(F)c1cccc(OCCN2CCN(Cc3ccccc3)CC2)c1	0	0	76.2	0	0
CCCN1C(=O)/C(=C/c2nc3ccccc3c(=O)[nH]2)c2ccccc21	0	0	100	0	0
CCOC(=O)c1c(C)[nH]c(C(=O)N/N=C\c2ccccc2Cl)c1C	0	+	0	0	0
Cc1c(C(=O)NCc2ccco2)sc2nc(-c3ccccc3)cn12	0	0	0	0	0
CCOC(=O)c1sc2ncn(C(CC)C(=O)OC)c(=O)c2c1C (stereo not drawn)	0	0	0	0	0
COc1ccc(NC(=O)C(NC(C)=O)C(=O)NCc2ccc(F)cc2)cc1 (stereo not drawn)	0	0	0	0	0
Cn1c(CN2CCCCC2)nc2cc(NS(=O)(=O)c3ccc(Cl)cc3)ccc21	0	0	66	0	0
CCCCCCn1c(=O)c(F)cn(Cc2ccc(OC)c([N+](=O)[O-])c2)c1=O	0	0	91	0	0
Clc1ccc(/C(Cc2nc3ccccc3[nH]2)=N\Nc2ccccc2)cc1	-	0	0	-	0
CC1CCN(CC(O)COCCOc2ccc(Br)cc2)CC1 (stereo not drawn)	0	0	82	0	0
CC1(C)NC(=O)N(CC(=O)OCC(=O)Nc2cccc(S(N)(=O)=O)c2)C1=O	-	0	0	-	0
CCn1c(=O)cc(SCC(=O)NCc2ccc(C)o2)c2ccccc21	0	0	0	0	0
SMILES	HCT116 bCat-KO	Autophagy HCS	Lmaj promast	HCT116 PTEN-null	Dynein cargo inh
CC(=O)c1cccc(NC(=O)COc2ccc(S(=O)(=O)N3CCCCC3)cc2)c1	0	0	0	0	0
Cc1ccc(S(=O)(=O)NCCCN2CCOCC2)cc1C	0	0	88	0	0
Nn1cnc2c(c1=O)C1(CCCCC1)Cc1ccccc1-2	0	0	0	0	0
Cc1nccn1-c1ccc(C=O)cc1	-	0	0	-	0
COC(=O)C1=CN(C2CC2)C=C(C(=O)OC)C1c1ccc(C(F)(F)F)cc1	-	0	88	-	0
CCC(NC(=O)NNC(N)=S)(C(F)(F)F)C(F)(F)F	-	-	-	-	0
COC(=O)c1ccc(NC(=O)Nc2ccc(F)cc2F)cc1	-	+	0	-	0
CCOc1ccccc1NC(=O)CCSc1nc2n[nH]c(C)c2c(=N)n1-c1ccccc1Cl	0	+	0	0	0
COc1ccc(NS(=O)(=O)c2cc(NC(=O)/C=C/c3cc(OC)ccc3OC)ccc2N2CCCCC2)cc1	0	0	92	0	0
CN1c2ccccc2C(=O)/C(=C\Nc2ccc(F)cc2F)S1(=O)=O	-	-	-	-	0
Cc1ccc(/C=N/Nc2cc(C)nc(NCc3ccccc3)n2)cc1	-	-	-	-	0
Cc1onc(-c2ccccc2)c1C(=O)NC(=S)NNC(=O)c1ccc(O)cc1O	0	0	91.9	0	0
CNCCCOc1ccc(C)cc1Br	0	0	0	0	0
Cc1ccc(OCC(=O)N2CCN(c3nnc(-c4ccccc4)c4ccccc34)CC2)cc1	0	0	89	0	0
